Experimental data reported in paper PMC8923172 (Antimicrobial Agents and Chemotherapy, 2022).
Marks after values point to notes of the source that are not given here. Residues, ends and D or L forms follow the SMILES beside them.

Test: Serum biochemistry of cynomolgus monkeys at the end of treatment
Type: in vivo
Details: median (IQR)
Method in brief: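 GLP 10-day study in male and female cynomolgus monkeys (n = 3-5/sex/group) dosed once daily with 0 (placebo), 5, 10 or 15 mg/kg test compound by i.v. infusion over 60 ± 5 min. Hematology, serum chemistry and coagulation were taken at end of treatment and reported as median (IQR). Dose groups were compared by Kruskal-Wallis with Dunn's multiple comparison test.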

CC[C@H](C)[C@@H]1NC(=O)[C@@H]2CSSC[C@H](NC(=O)[C@H](CCCNC(=N)N)NC(=O)[C@@H]3CSSC[C@H](NC1=O)C(=O)N[C@@H]([C@@H](C)O)C(=O)N[C@@H](CCCNC(=N)N)C(=O)NCC(=O)N[C@@H](Cc1ccccc1)C(=O)N3)C(=O)N[C@@H](CC(C)C)C(=O)N[C@H]1CSSC[C@H](NC(=O)[C@H](C(C)C)NC(=O)CNC(=O)[C@H](CCCNC(=N)N)NC(=O)[C@H](CCCNC(=N)N)NC1=O)C(=O)N[C@@H](CCCNC(=N)N)C(=O)N2 [RTD-1, Rhesus theta (θ) defensin-1] (HELM PEPTIDE1{G.F.C.R.C.L.C.R.R.G.V.C.R.C.I.C.T.R}$PEPTIDE1,PEPTIDE1,3:R3-16:R3|PEPTIDE1,PEPTIDE1,5:R3-14:R3|PEPTIDE1,PEPTIDE1,7:R3-12:R3|PEPTIDE1,PEPTIDE1,1:R1-18:R2$$$V2.0)
A/G (female, 5 mg/kg/day): 1.7 (0.2) | ALP (female, 5 mg/kg/day): 576.0 (132.0) U/L | ALT (female, 5 mg/kg/day): 112.0 (50.0) U/L | AST (female, 5 mg/kg/day): 69.0 (22.0) U/L | Albumin (female, 5 mg/kg/day): 4.5 (0.5) g/dL | CK (female, 5 mg/kg/day): 301.0 (38.0) U/L | Calcium (female, 5 mg/kg/day): 10.0 (0.4) mg/dL | Chloride (female, 5 mg/kg/day): 107.0 (1.5) mmol/L | Cholesterol (female, 5 mg/kg/day): 104.0 (17.5) mg/dL | Creatinine (female, 5 mg/kg/day): 0.5 (0.1) mg/dL | GGT (female, 5 mg/kg/day): 92.0 (14.0) U/L | Globulin (female, 5 mg/kg/day): 2.7 (0.4) g/dL | Glucose (female, 5 mg/kg/day): 60.0 (7.5) mg/dL | Phos (female, 5 mg/kg/day): 5.7 (0.2) mg/dL | Potassium (female, 5 mg/kg/day): 4.9 (0.6) mmol/L | Sodium (female, 5 mg/kg/day): 146.0 (0.0) mmol/L | T-Bil (female, 5 mg/kg/day): 0.2 (0.0) mg/dL | TP (female, 5 mg/kg/day): 7.6 (0.7) g/dL | Triglycerides (female, 5 mg/kg/day): 49.0 (8.5) mg/dL | Urea N (female, 5 mg/kg/day): 15.0 (4.0) mg/dL | A/G (female, 10 mg/kg/day): 1.6 (0.2) | ALP (female, 10 mg/kg/day): 915.0 (64.0) U/L | ALT (female, 10 mg/kg/day): 126.0 (87.5) U/L | AST (female, 10 mg/kg/day): 104.0 (16.0) U/L | Albumin (female, 10 mg/kg/day): 4.3 (0.1) g/dL | CK (female, 10 mg/kg/day): 1,102.0 (1,584.0) U/L | Calcium (female, 10 mg/kg/day): 10.0 (0.1) mg/dL | Chloride (female, 10 mg/kg/day): 109.0 (2.0) mmol/L | Cholesterol (female, 10 mg/kg/day): 91.0 (10.5) mg/dL | Creatinine (female, 10 mg/kg/day): 0.6 (0.1) mg/dL | GGT (female, 10 mg/kg/day): 88.0 (7.0) U/L | Globulin (female, 10 mg/kg/day): 2.7 (0.4) g/dL | Glucose (female, 10 mg/kg/day): 59.0 (6.5) mg/dL | Phos (female, 10 mg/kg/day): 5.3 (0.6) mg/dL | Potassium (female, 10 mg/kg/day): 5.1 (0.9) mmol/L | Sodium (female, 10 mg/kg/day): 146.0 (3.0) mmol/L | T-Bil (female, 10 mg/kg/day): 0.2 (0.1) mg/dL | TP (female, 10 mg/kg/day): 7.0 (0.3) g/dL | Triglycerides (female, 10 mg/kg/day): 49.0 (1.5) mg/dL | Urea N (female, 10 mg/kg/day): 16.0 (4.5) mg/dL | A/G (female, 15 mg/kg/day): 1.5 (0.0) | ALP (female, 15 mg/kg/day): 943.0 (411.0) U/L | ALT (female, 15 mg/kg/day): 92.0 (36.0) U/L | AST (female, 15 mg/kg/day): 95.0 (45.0) U/L | Albumin (female, 15 mg/kg/day): 4.3 (0.6) g/dL | CK (female, 15 mg/kg/day): 891.0 (603.0) U/L | Calcium (female, 15 mg/kg/day): 10.2 (0.4) mg/dL | Chloride (female, 15 mg/kg/day): 111.0 (1.0) mmol/L | Cholesterol (female, 15 mg/kg/day): 94.0 (13.0) mg/dL | Creatinine (female, 15 mg/kg/day): 0.7 (0.1) mg/dL | GGT (female, 15 mg/kg/day): 99.0 (37.0) U/L | Globulin (female, 15 mg/kg/day): 2.8 (0.1) g/dL | Glucose (female, 15 mg/kg/day): 78.0 (18.0)^c mg/dL | Phos (female, 15 mg/kg/day): 5.3 (0.3)^c mg/dL | Potassium (female, 15 mg/kg/day): 6.0 (1.0) mmol/L | Sodium (female, 15 mg/kg/day): 146.0 (4.0) mmol/L | T-Bil (female, 15 mg/kg/day): 0.2 (0.2) mg/dL | TP (female, 15 mg/kg/day): 7.1 (0.8) g/dL | Triglycerides (female, 15 mg/kg/day): 56.0 (11.0) mg/dL | Urea N (female, 15 mg/kg/day): 18.0 (1.0) mg/dL | A/G (male, 5 mg/kg/day): 1.8 (0.1) | ALP (male, 5 mg/kg/day): 802.0 (253.0) U/L | ALT (male, 5 mg/kg/day): 172.0 (125.0) U/L | AST (male, 5 mg/kg/day): 122.0 (190.0) U/L | Albumin (male, 5 mg/kg/day): 4.8 (0.2) g/dL | CK (male, 5 mg/kg/day): 888.0 (13,478.0) U/L | Calcium (male, 5 mg/kg/day): 9.8 (0.5) mg/dL | Chloride (male, 5 mg/kg/day): 110.0 (2.0) mmol/L | Cholesterol (male, 5 mg/kg/day): 110.0 (15.5) mg/dL | Creatinine (male, 5 mg/kg/day): 0.8 (0.2) mg/dL | GGT (male, 5 mg/kg/day): 137.0 (31.5) U/L | Globulin (male, 5 mg/kg/day): 2.7 (0.1) g/dL | Glucose (male, 5 mg/kg/day): 111.0 (26.5) mg/dL | Phos (male, 5 mg/kg/day): 5.5 (1.7) mg/dL | Potassium (male, 5 mg/kg/day): 6.0 (1.4) mmol/L | Sodium (male, 5 mg/kg/day): 147.0 (4.0) mmol/L | T-Bil (male, 5 mg/kg/day): 0.3 (0.1) mg/dL | TP (male, 5 mg/kg/day): 7.5 (0.2) g/dL | Triglycerides (male, 5 mg/kg/day): 46.0 (18.5) mg/dL | Urea N (male, 5 mg/kg/day): 15.0 (3.5) mg/dL | A/G (male, 10 mg/kg/day): 1.7 (0.2) | ALP (male, 10 mg/kg/day): 753.0 (3.5) U/L | ALT (male, 10 mg/kg/day): 105.0 (26.5) U/L | AST (male, 10 mg/kg/day): 105.0 (43.5) U/L | Albumin (male, 10 mg/kg/day): 4.7 (0.2) g/dL | CK (male, 10 mg/kg/day): 515.0 (2,756.5) U/L | Calcium (male, 10 mg/kg/day): 10.5 (0.4) mg/dL
